Assay results: ChEMBL document CHEMBL1130213, “Synthesis and pharmacological characterization of aminocyclopentanetricarboxylic acids: new tools to discriminate between metabotropic glutamate receptor subtypes” (J Med Chem, 1997)

Key:
[1] = molecular target: T1, Metabotropic glutamate receptor 2 (Homo sapiens, UniProt Q14416); assay: Agonist activity against Metabotropic glutamate receptor 2 expressed in HEK 293 cells was evaluated by measuring total inositol phosphate accumulation; format: functional, cell-based, HEK293
Method in brief: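 HEK 293 cells in DMEM with 10% fetal calf serum, electroporated with receptor plasmid (mGluR1a 0.3 μg, or mGluR2 2 μg co-expressed with Gqi9). Cells labeled overnight with [3H]myo-inositol, then stimulated 30 min with agonist in 10 mM LiCl. IP produced expressed over membrane radioactivity. Basal taken with glutamate pyruvate transaminase (1 unit/mL) plus 2 mM pyruvate. EC50 from logistic fit; triplicates.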
Target sequence in this assay (Q14416 whole entry): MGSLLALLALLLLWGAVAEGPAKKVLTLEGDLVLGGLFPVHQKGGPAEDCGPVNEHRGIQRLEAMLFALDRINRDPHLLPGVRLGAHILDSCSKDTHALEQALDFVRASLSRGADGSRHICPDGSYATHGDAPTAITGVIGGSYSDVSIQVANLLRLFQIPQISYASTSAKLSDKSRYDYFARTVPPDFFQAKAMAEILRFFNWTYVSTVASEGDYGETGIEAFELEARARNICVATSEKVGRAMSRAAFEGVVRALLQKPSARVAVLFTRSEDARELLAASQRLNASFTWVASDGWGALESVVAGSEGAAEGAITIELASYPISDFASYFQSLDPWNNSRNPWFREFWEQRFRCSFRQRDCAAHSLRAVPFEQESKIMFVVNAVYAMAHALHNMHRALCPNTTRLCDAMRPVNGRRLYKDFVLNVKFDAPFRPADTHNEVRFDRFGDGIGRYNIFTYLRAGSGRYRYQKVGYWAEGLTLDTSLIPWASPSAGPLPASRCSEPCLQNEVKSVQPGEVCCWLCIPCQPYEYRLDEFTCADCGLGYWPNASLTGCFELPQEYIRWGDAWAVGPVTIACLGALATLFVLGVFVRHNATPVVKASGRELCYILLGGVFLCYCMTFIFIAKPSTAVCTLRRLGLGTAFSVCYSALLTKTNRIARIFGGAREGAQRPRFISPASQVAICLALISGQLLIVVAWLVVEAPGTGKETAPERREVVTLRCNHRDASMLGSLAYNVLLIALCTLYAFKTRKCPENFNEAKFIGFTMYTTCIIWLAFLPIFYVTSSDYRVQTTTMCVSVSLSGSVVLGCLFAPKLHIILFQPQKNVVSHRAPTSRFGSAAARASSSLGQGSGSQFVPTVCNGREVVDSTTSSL

[2] = molecular target: T2, Metabotropic glutamate receptor 4 (Homo sapiens, UniProt Q14833); assay: Agonist activity against Metabotropic glutamate receptor 4 expressed in HEK 293 cells was evaluated by measuring total inositol phosphate accumulation; No effect at 1 mM; format: functional, cell-based; details: hek293
T2 sequence (Q14833 whole entry): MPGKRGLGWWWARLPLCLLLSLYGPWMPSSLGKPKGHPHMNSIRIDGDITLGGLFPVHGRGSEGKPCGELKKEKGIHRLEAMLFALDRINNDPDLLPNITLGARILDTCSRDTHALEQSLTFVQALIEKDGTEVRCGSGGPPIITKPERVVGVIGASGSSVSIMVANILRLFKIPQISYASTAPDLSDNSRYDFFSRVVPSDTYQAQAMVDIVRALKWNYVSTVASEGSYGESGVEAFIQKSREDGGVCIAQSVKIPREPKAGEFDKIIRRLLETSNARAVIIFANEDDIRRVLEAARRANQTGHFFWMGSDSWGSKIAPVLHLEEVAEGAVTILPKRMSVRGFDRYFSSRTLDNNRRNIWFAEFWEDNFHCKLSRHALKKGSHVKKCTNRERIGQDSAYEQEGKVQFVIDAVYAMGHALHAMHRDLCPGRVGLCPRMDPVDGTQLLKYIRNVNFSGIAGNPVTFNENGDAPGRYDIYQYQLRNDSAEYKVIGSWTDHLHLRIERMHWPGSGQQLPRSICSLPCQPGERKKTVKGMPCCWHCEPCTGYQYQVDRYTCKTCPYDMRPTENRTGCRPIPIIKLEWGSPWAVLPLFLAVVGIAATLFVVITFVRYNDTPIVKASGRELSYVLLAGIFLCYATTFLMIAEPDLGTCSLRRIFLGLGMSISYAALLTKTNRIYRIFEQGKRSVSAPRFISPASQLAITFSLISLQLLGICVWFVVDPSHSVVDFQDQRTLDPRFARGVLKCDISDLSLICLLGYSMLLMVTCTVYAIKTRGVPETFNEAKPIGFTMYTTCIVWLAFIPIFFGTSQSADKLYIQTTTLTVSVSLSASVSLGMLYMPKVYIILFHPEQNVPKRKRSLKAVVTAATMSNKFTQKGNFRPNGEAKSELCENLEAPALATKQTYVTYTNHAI

[3] = molecular target: T2, Metabotropic glutamate receptor 4; assay: Agonist activity against Metabotropic glutamate receptor 4 expressed in HEK 293 cells was evaluated by measuring total inositol phosphate accumulation; format: functional, cell-based, HEK293
[4] = molecular target: T1, Metabotropic glutamate receptor 2; assay: Agonist activity against Metabotropic glutamate receptor 2 expressed in HEK 293 cells was evaluated by measuring total inositol phosphate accumulation; No effect at 1 mM; format: functional, cell-based; details: hek293
Target sequence in this assay (Q14416 whole entry): as the sequence (Q14416 whole entry) above

[5] = molecular target: T1, Metabotropic glutamate receptor 2; assay: Antagonist activity against Metabotropic glutamate receptor 2 expressed in HEK 293 cells was evaluated by measuring total inositol phosphate accumulation; No effect at 1 mM; format: functional, cell-based; details: HEK293
Target sequence in this assay (Q14416 19-872 limits assumed): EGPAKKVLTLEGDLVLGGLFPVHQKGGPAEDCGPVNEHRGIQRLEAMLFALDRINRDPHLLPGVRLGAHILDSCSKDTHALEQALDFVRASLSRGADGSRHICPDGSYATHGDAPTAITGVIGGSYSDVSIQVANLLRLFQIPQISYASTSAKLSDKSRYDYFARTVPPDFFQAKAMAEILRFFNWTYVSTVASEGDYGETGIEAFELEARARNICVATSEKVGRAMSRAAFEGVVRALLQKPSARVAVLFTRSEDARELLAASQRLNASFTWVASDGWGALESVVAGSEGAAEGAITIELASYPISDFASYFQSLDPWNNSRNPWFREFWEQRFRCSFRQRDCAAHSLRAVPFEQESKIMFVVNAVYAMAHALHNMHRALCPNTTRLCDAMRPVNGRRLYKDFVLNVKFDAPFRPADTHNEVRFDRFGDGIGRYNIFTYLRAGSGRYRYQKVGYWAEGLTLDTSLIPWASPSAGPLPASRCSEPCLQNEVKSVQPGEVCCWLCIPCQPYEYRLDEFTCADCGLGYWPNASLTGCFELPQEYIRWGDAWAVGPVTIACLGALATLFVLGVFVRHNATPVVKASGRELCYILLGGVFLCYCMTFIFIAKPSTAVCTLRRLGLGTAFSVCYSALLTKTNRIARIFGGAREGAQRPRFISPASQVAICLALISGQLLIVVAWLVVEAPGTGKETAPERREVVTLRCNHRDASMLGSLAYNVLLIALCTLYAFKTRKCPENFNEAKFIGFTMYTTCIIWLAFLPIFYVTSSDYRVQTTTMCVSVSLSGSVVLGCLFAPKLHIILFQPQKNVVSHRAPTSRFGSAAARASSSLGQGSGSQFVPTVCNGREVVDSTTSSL

[6] = molecular target: Metabotropic glutamate receptor 1 (Homo sapiens, UniProt Q13255); assay: Agonist activity against Metabotropic glutamate receptor 1 expressed in HEK 293 cells was evaluated by measuring total inositol phosphate accumulation; No effect at 1 mM; format: functional, cell-based; details: hek293
Chain of Metabotropic glutamate receptor 1 (Q13255 whole entry): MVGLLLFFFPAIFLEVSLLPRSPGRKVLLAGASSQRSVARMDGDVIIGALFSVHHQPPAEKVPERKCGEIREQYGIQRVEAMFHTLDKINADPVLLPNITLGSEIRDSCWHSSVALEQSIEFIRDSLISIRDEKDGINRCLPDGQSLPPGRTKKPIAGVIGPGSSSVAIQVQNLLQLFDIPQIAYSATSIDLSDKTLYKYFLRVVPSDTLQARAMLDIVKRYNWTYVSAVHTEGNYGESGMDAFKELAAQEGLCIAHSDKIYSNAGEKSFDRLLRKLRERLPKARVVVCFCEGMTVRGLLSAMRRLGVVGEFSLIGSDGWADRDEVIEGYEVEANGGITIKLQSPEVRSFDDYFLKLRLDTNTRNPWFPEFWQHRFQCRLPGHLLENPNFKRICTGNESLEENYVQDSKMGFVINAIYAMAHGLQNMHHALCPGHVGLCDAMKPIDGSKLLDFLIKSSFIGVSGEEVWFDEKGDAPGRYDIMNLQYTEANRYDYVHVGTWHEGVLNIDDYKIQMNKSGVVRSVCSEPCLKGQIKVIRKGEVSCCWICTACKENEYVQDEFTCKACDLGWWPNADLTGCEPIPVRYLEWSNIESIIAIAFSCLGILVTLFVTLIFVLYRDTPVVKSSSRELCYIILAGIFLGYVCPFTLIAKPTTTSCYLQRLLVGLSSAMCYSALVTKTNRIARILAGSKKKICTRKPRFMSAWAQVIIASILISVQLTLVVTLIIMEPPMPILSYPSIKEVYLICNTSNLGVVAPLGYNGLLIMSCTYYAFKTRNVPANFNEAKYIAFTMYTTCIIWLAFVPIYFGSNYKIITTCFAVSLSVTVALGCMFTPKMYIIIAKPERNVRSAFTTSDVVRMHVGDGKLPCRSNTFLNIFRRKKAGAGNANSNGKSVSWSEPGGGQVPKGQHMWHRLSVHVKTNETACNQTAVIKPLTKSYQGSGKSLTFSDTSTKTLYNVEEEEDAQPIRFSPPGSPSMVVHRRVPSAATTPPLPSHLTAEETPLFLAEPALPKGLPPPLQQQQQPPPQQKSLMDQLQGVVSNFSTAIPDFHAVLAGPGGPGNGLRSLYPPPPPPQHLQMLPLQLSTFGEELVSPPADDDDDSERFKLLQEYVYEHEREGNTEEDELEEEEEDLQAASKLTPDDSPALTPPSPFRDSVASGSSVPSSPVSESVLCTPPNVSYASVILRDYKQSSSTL

| EC50 [2] | EC50 [3] [µM] | EC50 [4] | Kb [5] | EC50 [6] | SMILES | EC50 [1] [µM] |
| --- | --- | --- | --- | --- | --- | --- |
|  | 7.2 | No effect | No effect | No effect | N[C@@]1(C(=O)O)C[C@H](C(=O)O)[C@H](C(=O)O)C1 |  |
| No effect |  | No effect |  | No effect | N[C@]1(C(=O)O)C[C@H](C(=O)O)[C@H](C(=O)O)C1 |  |
| No effect |  | No effect |  | No effect | NC1(C(=O)O)C[C@@H](C(=O)O)[C@H](C(=O)O)C1 |  |
|  |  |  |  |  | N[C@@]1(C(=O)O)CC[C@@H](C(=O)O)C1 | 18 |
|  |  |  |  |  | N[C@]1(C(=O)O)CC[C@H](C(=O)O)C1 | 110 |
|  | 40 | No effect |  | No effect | NC1(C(=O)O)CC(C(=O)O)C(C(=O)O)C1 (racemic) |  |
|  | 8.8 | No effect |  | No effect | NC1(C(=O)O)C[C@H](C(=O)O)[C@@H](C(=O)O)C1 |  |
|  |  |  |  |  | N[C@@]1(C(=O)O)CC[C@H](C(=O)O)C1 | 13 |

| SMILES | EC50 [2] | EC50 [3] [µM] | EC50 [4] | Kb [5] | EC50 [6] | EC50 [1] [µM] |
| --- | --- | --- | --- | --- | --- | --- |
| N[C@]1(C(=O)O)CC[C@@H](C(=O)O)C1 | No effect |  |  |  |  | > 1000 |
